From ChEMBL document CHEMBL4680221, “Discovery of pyrazole derivatives as cellular active inhibitors of histone lysine specific demethylase 5B (KDM5B/JARID1B)” (Eur J Med Chem, 2020) come the findings set out here.

Test [1] has as its target T1, Lysine-specific demethylase 5B (Homo sapiens, UniProt Q9UGL1). In words: Inhibition of KDM5B in human MKN-45 cells assessed as increase in H3K4me1 accumulation at 0.5 to 20 uM measured after 5 days by Western blot analysis. Format: cell-based. To be noted: dose 0.5-20 µM, time 5.0 day. In a few lines: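 MKN45 cells were treated for 5 days and lysed in RIPA buffer. About 30 µg protein was run on 10% SDS-PAGE and transferred to 0.2 µm nitrocellulose, then blocked with 5% milk in PBS for 2 h. Blots were probed for histone methylation marks with histone 3 as loading control and detected by ECL.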

In a further test the test system is MKN-45. In words: Antiproliferative activity against human MKN-45 cells assessed as reduction in cell proliferation measured after 4 days by MTS assay. Format: functional, cell-based. To be noted: MKN-45, 96 h. In a few lines: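 MKN45 cells were seeded at 3×10^3 cells per well and treated for 4 or 6 days, as indicated. Proliferation was read by MTS assay and IC50 derived. Three independent experiments, mean ± SD.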
A general note: Formazan colour is commonly taken as a measure of viable cells.

For test [2], the target named is T2, Lysine-specific demethylase 4C (Homo sapiens, UniProt Q9H3R0).
T2 sequence (Q9H3R0 whole entry): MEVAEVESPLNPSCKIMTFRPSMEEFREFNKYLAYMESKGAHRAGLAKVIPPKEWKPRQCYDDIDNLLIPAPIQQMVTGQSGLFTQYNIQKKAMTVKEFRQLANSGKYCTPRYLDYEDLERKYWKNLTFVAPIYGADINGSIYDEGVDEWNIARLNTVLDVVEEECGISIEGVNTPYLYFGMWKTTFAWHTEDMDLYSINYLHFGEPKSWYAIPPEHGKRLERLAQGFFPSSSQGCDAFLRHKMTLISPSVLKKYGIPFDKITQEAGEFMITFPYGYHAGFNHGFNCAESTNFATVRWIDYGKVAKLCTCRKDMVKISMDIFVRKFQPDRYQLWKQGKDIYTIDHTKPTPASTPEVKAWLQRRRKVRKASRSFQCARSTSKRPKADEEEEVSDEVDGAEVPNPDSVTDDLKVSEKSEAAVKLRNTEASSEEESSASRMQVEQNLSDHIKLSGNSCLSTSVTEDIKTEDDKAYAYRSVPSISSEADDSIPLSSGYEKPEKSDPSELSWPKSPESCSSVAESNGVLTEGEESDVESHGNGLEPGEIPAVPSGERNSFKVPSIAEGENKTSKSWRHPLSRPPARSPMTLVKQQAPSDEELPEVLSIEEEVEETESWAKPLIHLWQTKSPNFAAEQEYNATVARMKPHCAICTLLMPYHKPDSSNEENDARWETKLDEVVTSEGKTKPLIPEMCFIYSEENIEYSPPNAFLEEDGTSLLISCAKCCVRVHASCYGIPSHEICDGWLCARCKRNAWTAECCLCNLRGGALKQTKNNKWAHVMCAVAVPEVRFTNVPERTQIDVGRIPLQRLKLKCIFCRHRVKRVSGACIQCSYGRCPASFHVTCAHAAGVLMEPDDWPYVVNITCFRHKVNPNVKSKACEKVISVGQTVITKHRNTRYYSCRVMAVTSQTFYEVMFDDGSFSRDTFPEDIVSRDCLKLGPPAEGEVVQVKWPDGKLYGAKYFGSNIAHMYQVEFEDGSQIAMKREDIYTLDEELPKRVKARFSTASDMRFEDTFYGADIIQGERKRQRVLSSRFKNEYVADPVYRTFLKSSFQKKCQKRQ
The test is described as follows: Inhibition of KDM4C (unknown origin).

The target in test [3] is T3, Lysine-specific demethylase 4A (Homo sapiens) (UniProt O75164).
T3 sequence (whole entry): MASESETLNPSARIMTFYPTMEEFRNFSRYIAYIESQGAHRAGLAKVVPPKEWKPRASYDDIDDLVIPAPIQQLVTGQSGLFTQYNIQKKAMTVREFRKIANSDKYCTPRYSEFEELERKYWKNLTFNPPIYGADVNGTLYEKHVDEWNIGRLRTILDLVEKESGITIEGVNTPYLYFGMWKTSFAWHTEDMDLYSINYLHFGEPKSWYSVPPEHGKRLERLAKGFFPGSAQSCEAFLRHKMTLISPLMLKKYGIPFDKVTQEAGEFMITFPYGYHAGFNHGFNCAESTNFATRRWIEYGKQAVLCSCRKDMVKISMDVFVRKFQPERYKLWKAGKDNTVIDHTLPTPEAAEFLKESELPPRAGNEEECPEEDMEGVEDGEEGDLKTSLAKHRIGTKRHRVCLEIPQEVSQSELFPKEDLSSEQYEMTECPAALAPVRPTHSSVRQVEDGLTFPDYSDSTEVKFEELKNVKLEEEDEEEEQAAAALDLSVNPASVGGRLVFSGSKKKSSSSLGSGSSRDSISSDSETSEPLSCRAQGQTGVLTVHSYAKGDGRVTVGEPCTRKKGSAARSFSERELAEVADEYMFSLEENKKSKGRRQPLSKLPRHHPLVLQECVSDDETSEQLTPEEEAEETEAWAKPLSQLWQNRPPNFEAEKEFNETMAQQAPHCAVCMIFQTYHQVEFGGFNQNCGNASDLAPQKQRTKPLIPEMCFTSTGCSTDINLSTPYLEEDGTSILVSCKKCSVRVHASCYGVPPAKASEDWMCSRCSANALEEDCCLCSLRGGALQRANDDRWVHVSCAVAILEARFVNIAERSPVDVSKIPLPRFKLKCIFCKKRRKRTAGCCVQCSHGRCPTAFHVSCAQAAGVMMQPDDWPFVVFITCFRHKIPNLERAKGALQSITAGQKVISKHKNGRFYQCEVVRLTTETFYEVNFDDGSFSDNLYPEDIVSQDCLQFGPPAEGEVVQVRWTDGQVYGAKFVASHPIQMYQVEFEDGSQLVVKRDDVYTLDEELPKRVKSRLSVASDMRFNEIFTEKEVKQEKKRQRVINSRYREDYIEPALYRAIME
The test is described as follows: Inhibition of KDM4A (unknown origin) at 1 uM relative to control.

Test [4] deals with Lysine-specific demethylase 6B (Homo sapiens, UniProt O15054). In words: Inhibition of KDM6B (unknown origin).
Test [5] deals with T3, Lysine-specific demethylase 4A (Homo sapiens). The test is described as follows: Inhibition of KDM4A (unknown origin) at 0.25 uM relative to control.
The target of test [6] is T1, Lysine-specific demethylase 5B. In words: Inhibition of recombinant human N-terminal FLAG-tagged KDM5B expressed in Sf9 insect cells at 10 uM using biotin-H3K4me as substrate by ALPHA relative to control. In a few lines: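 ALPHA demethylase assay. Recombinant KDM5B (4 nM) was preincubated with compound, then biotin-H3K4me3 peptide (64 nM) was added. Buffer: 10 μM α-KG, 100 μM ascorbate, 50 μM (NH4)2Fe(SO4)2, 50 mM HEPES pH 7.5, 0.01% Tween 20, 0.1% BSA. Read-out used streptavidin donor and H3K4me1-2 antibody acceptor beads. Data were normalized to blank control and IC50 fitted.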

In test [7] the target is Lysine-specific demethylase 5A (Homo sapiens, UniProt P29375). In words: Inhibition of KDM5A (unknown origin).
The target in test [8] is Lysine-specific demethylase 5C (Homo sapiens, UniProt P41229). The test is described as follows: Inhibition of KDM5C (unknown origin) at 1 uM relative to control.
Test [9] has as its target T4, Lysine-specific demethylase 4C (Homo sapiens) (UniProt Q9H3R0).
T4 sequence (whole entry): T2 sequence (Q9H3R0 whole entry)
In words: Inhibition of KDM4C (unknown origin) at 0.01 uM relative to control.

Calls of active or inactive are those of the source. No cut-off for these calls is given here. Where only a bound is given, the exact number is not on record here.

T1 sequence (Q9UGL1 whole entry): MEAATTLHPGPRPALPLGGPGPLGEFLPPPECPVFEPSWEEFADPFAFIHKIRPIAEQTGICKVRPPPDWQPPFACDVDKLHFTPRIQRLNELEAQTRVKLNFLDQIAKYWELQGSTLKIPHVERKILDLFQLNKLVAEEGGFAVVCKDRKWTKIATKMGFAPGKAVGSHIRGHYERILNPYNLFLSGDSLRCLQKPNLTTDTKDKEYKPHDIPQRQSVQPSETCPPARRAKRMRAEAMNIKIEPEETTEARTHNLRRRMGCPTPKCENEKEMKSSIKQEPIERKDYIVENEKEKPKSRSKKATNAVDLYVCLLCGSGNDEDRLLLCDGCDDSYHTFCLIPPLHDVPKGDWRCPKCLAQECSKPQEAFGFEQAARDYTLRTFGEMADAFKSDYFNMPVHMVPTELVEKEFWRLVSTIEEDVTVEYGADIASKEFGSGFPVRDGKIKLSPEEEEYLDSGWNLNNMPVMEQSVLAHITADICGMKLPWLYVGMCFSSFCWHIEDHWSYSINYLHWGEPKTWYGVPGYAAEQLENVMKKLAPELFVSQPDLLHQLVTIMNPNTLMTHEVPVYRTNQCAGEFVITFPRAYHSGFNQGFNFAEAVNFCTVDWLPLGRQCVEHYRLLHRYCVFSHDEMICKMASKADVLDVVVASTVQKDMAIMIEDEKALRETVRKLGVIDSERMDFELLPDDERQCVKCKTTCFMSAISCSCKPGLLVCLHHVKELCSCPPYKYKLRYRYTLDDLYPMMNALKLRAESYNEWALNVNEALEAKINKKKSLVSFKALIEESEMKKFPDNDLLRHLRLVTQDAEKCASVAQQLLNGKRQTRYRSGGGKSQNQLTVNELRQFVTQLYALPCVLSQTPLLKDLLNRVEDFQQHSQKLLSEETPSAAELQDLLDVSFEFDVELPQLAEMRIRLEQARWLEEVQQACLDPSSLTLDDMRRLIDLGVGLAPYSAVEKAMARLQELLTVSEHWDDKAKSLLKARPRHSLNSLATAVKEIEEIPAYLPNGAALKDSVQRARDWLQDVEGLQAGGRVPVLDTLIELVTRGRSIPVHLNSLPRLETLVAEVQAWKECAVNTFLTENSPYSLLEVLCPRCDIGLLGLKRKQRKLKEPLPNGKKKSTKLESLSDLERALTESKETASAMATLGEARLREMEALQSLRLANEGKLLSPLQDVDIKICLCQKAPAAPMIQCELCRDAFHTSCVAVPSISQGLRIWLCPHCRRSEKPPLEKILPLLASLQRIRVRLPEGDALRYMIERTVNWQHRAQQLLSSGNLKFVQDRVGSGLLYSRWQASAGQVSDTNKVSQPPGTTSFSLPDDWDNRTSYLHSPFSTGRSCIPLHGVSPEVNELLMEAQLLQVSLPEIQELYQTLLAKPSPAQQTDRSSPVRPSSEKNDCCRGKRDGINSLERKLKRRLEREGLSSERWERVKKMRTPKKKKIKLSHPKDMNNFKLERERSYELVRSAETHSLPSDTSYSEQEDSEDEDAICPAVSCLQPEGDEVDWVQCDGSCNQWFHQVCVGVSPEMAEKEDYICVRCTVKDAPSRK
Chain of Lysine-specific demethylase 5A (P29375 whole entry): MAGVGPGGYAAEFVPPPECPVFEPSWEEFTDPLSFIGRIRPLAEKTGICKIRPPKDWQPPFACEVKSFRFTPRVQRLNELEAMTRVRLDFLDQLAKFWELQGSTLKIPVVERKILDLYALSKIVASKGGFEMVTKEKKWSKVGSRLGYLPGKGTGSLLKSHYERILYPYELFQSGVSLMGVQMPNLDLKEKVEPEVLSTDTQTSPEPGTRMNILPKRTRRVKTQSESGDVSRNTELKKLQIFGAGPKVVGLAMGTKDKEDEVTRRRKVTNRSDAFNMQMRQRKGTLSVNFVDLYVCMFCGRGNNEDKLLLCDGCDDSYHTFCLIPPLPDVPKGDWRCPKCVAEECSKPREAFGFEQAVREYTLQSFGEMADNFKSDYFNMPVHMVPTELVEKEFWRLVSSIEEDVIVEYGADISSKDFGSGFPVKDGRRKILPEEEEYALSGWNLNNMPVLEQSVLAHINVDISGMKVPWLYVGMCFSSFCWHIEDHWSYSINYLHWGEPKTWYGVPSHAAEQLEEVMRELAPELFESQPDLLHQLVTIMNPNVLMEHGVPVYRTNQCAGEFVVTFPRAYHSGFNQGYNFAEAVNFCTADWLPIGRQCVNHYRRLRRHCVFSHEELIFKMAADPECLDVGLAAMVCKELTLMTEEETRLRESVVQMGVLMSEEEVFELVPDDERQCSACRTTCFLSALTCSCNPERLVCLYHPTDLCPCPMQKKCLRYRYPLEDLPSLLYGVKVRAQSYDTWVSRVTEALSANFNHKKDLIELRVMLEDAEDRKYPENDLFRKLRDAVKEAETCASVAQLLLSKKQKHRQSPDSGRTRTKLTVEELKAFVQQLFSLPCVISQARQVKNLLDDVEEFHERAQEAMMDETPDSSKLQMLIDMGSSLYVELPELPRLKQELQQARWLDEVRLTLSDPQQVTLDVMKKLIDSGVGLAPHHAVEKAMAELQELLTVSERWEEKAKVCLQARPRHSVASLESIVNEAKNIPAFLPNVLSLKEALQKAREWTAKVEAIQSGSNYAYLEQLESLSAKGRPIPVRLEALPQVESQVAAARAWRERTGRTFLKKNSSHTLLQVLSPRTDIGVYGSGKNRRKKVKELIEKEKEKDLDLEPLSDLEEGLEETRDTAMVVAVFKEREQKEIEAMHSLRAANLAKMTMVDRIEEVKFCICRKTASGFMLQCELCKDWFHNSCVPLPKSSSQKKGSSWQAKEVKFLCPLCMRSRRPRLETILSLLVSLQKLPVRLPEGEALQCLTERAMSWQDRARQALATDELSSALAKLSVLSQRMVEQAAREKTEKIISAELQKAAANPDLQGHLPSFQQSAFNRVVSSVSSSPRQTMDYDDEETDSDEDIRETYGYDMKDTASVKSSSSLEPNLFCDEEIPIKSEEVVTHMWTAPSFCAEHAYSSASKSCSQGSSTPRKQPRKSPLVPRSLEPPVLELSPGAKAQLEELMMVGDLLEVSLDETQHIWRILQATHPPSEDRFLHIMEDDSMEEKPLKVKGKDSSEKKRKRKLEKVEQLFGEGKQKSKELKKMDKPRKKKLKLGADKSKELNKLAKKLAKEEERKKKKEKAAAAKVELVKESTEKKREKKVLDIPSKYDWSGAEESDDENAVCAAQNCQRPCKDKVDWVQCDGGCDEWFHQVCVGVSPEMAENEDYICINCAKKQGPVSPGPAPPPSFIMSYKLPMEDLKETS
Chain of Lysine-specific demethylase 5C (P41229 whole entry): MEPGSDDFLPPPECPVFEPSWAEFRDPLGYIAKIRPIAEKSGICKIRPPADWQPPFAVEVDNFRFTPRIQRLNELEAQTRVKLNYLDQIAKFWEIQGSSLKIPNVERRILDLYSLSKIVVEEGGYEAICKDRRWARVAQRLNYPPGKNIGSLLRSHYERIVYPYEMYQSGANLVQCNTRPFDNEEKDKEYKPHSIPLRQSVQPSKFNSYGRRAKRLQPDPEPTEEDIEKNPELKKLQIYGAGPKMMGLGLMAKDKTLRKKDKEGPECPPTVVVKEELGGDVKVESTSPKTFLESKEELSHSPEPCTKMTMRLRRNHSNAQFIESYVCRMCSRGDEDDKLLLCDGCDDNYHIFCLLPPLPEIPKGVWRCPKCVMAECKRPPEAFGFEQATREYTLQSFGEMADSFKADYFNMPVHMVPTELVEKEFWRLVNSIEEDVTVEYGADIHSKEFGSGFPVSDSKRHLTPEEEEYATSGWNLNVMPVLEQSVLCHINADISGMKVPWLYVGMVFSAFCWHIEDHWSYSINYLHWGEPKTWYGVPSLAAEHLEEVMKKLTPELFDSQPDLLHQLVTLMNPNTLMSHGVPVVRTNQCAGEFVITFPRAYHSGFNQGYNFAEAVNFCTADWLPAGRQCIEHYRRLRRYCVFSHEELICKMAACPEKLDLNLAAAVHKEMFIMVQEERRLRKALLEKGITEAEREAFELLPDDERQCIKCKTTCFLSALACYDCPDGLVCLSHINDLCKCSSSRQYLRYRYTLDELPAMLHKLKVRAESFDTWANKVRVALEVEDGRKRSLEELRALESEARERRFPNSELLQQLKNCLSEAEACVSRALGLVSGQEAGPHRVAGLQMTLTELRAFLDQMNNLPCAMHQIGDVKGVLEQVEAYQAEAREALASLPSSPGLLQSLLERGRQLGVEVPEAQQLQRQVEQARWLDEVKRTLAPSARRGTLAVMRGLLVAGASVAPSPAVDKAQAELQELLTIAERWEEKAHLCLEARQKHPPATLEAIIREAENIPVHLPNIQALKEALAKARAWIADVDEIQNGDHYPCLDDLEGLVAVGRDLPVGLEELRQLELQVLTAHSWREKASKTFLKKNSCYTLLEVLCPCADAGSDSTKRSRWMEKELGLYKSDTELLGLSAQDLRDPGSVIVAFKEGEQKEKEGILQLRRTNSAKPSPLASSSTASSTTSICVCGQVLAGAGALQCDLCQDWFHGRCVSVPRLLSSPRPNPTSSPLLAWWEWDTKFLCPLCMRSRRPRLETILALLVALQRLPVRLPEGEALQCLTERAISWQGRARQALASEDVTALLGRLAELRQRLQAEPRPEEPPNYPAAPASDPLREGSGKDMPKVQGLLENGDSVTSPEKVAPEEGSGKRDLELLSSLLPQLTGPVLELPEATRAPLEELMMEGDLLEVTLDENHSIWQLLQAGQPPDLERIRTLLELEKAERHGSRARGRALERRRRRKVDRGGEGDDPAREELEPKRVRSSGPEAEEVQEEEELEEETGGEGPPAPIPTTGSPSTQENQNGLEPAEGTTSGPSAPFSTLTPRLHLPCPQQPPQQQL

One may read the inhibition as the share of the control response that was lost under treatment. What is called IC50 is the concentration needed to halve the response being measured. Regarding `COc1ccc(-n2cc(C(=O)NCC(C)(C)N3CCOCC3)c(-c3ccccc3)n2)cc1`, the inhibition result in test [1] is “inactive”. Moreover, the IC50 with MKN-45 was 26.7 µM; in [2] it was 1.11 µM; in test [4], greater than 1 µM; in test [7] it was 0.0249 µM. Further, the inhibition in test [3] stood at 56.2%; in [5] it was 29.4%; in test [6], 95.8%; in test [8], 80.2%; in test [9] it was 3.52%.
